From ChEMBL document CHEMBL3621160, “Pseudosaccharin amines as potent and selective KV1.5 blockers” (Bioorg Med Chem Lett, 2015) come the findings set out here.

As a reminder, the IC50 is the point on the concentration scale where inhibition reaches its midpoint. The inhibition is the share of the control response that was lost under treatment. One may read the AUC as the area under the concentration-time curve, a measure of exposure. A word on the half-life: it is how long it takes for the measured level to halve. As usually defined, the Cmax is the maximum level reached in the sampled fluid or tissue. In general, EC20 refers to the point of the concentration-response curve where the effect stands at 20%. The term bioavailability denotes the share of a dose that reaches the circulation, judged against a reference dose that is usually intravenous.

Series [1] has as its target T1, Potassium voltage-gated channel subfamily A member 5 (Homo sapiens, UniProt P22460). Description: Inhibition of human KV1.5 expressed in mouse L929 cells assessed as decrease in ultrarapid potassium current amplitude. The class given is cell-based. The essentials: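 Potassium current block was measured in mouse fibroblast L929 cells expressing human KV1.5. IC50 values are means of 2-4 experiments.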

The target of series [2] is T1, Potassium voltage-gated channel subfamily A member 5. Description: Inhibition of human KV1.5 expressed in mouse L929 cells assessed as decrease in ultrarapid potassium current amplitude relative to control. The series is classed as cell-based. On the set-up: concentration or dose not given beside the values. Particulars: concentration not given here. The method in brief:
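Potassium current block in mouse fibroblast L929 cells expressing human Kv1.5. IC50 values are means of 2-4 experiments.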

A short description of series [3]: Metabolic stability in mouse liver microsomes assessed as compound remaining at 3 uM after 10 mins. Particulars: read-out: Stability. The series is classed as ADME. The essentials: (§1)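 Parent compound at 3 µM was incubated 10 min in human, rat or mouse liver microsomes with appropriate co-factors. Read-out is percent of parent remaining.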
In general terms: Microsomes from liver hold many membrane-bound enzymes, among them those of drug oxidation.

Series [4] is described as follows: Metabolic stability in human liver microsomes assessed as compound remaining at 3 uM after 10 mins. The class given is ADME. As to conditions: read-out: Stability. The method in brief: as §1
The nature of series [5]: Metabolic stability in rat liver microsomes assessed as compound remaining at 3 uM after 10 mins. The series is classed as ADME. As to conditions: read-out: Stability. The essentials:
as §1

The test system of series [6] is Oryctolagus cuniculus. The series can be described thus: Toxicity in rabbit assessed as increase in blood pressure at 0.3 to 3 mg/kg. The series is classed as organism-based. As to conditions: in vivo. The method in brief: (§2)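 Rabbits were dosed at 0.3, 1.0 and 3.0 mg/Kg. Effective refractory period was measured in atrium and ventricle, and blood pressure was recorded. The plasma concentration giving 20% atrial ERP prolongation (EC20) was calculated.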

Series [7] can be described thus: Clearance in rat at 1.6 mg/kg administered as intra-arterial infusion for 10 mins and 3.6 mg/kg, po. The series is classed as ADME, organism-based. Particulars: in vivo. The method in brief: (§3)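 Rats, 3 animals per compound; values are means. Intravenous arm: intra-arterial infusion over 10 min. Oral arm: dosing by gavage. Both routes used a vehicle of 40% PEG 400, 40% water and 20% ethanol. Parameters were derived from plasma concentrations across the infusion and oral arms.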

Series [8] concerns Rattus norvegicus. Description: Toxicity in rat assessed as increase in blood pressure at 3 mg/kg, iv administered as infusion for 5 mins. The series is classed as organism-based. As to conditions: in vivo. The essentials:
(§4)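 Rats were dosed at 3 mg/Kg. QT interval on ECG, mean blood pressure (% change) and plasma concentration were measured. Values are means of 2-4 experiments.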

The nature of series [9]: AUC in rat at 3.6 mg/kg, po. The class given is ADME, organism-based. Particulars: in vivo. The method in brief: as §3
The nature of series [10]: Volume of distribution at steady state in rat at 1.6 mg/kg administered as intra-arterial infusion for 10 mins and 3.6 mg/kg, po. The series is classed as ADME, organism-based. Particulars: in vivo, read-out: Vdss. The method in brief:
as §3

Series [11] is filed under the species Oryctolagus cuniculus. Description: Toxicity in rabbit assessed as effect on ventricular effective refractory period. The series is classed as organism-based, Cardiac ventricle. As to conditions: in vivo. The method in brief:
as §2

A short description of series [12]: Half life in rat at 1.6 mg/kg administered as intra-arterial infusion for 10 mins and 3.6 mg/kg, po. The class given is ADME, organism-based. Particulars: in vivo. The method in brief: as §3
The nature of series [13]: Cmax in rat at 1.6 mg/kg administered as intra-arterial infusion for 10 mins and 3.6 mg/kg, po. The series is classed as ADME, organism-based. On the set-up: route oral. As to conditions: in vivo. The essentials:
as §3

The nature of series [14]: Plasma concentration in rat at 3 mg/kg, iv administered as infusion for 5 mins. The series is classed as ADME, organism-based. The essentials:
as §4

Series [15] relates to Rattus norvegicus. Description: Induction of QT interval prolongation in rat at 3 mg/kg, iv administered as infusion for 5 mins by ECG analysis. The series is classed as functional. The essentials:
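Rats were dosed at 3 mg/Kg. Block of IKur was read as the percent change in the ECG QT interval; mean blood pressure and plasma concentration were recorded alongside. Values are means of 2-4 experiments.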

For series [16], the species on record is Homo sapiens. The series can be described thus: Inhibition of sodium channel (unknown origin) at 10 uM relative to control. The essentials:
(§5)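 Calcium (ICa) and sodium (INa) currents were measured as percent inhibition at a single concentration of 10 µM. Values are means of 2-4 experiments.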

For series [17], the species on record is Oryctolagus cuniculus. Description: Induction of […] effective refractory period prolongation in rabbit. The class given is functional. The method in brief:
as §2

A short description of series [18]: Cmax in rabbit at 0.3 to 3 mg/kg. As to conditions: in vivo. The class given is ADME, organism-based, Oryctolagus cuniculus. The method in brief: as §2
Series [19] can be described thus: Oral bioavailability in rat at 3.6 mg/kg. As to conditions: in vivo. The class given is ADME, organism-based. The method in brief:
as §3

The species named for series [20] is Homo sapiens. Description: Inhibition of calcium channel (unknown origin) at 10 uM relative to control. The essentials: as §5
In series [21] the target is hERG (KCNH2) (Homo sapiens, UniProt Q12809). Description: Inhibition of human ERG at 10 uM relative to control. The method in brief: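 Screening panel of over 37 receptors and enzymes relevant to cardiovascular effects or toxicity. Each target was tested at a single concentration of 10 µM, with % activity reported.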

Structures are written as SMILES.

Chain of hERG (KCNH2) (Q12809 whole entry): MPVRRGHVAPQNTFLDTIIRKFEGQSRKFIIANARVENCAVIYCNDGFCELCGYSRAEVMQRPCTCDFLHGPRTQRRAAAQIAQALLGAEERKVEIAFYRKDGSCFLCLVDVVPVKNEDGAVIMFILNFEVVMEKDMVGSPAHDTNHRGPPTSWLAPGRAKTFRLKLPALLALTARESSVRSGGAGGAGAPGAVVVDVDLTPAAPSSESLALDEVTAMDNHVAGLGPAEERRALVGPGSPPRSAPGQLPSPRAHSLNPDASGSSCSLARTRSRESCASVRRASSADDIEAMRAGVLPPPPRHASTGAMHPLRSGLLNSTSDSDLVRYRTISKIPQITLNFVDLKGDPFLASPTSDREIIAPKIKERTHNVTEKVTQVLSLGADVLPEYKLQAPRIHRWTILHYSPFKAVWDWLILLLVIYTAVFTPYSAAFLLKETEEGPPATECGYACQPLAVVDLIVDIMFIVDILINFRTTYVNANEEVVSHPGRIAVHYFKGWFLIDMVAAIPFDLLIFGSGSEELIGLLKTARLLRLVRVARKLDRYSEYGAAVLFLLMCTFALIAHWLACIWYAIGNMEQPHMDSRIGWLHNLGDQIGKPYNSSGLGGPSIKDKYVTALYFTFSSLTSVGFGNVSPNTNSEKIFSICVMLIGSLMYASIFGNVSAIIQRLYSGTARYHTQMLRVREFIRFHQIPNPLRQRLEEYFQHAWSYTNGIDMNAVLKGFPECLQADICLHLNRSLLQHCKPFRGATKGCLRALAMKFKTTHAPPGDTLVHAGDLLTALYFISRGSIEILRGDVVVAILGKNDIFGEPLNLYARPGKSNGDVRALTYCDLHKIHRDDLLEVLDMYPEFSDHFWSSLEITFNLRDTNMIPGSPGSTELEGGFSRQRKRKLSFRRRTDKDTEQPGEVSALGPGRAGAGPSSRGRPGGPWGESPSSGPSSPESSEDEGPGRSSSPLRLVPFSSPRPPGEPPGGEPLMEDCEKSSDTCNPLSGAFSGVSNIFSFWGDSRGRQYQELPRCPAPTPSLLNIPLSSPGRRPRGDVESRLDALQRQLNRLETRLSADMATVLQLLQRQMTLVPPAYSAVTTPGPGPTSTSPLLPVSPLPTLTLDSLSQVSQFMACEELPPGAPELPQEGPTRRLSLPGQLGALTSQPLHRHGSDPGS
T1 sequence (P22460 whole entry): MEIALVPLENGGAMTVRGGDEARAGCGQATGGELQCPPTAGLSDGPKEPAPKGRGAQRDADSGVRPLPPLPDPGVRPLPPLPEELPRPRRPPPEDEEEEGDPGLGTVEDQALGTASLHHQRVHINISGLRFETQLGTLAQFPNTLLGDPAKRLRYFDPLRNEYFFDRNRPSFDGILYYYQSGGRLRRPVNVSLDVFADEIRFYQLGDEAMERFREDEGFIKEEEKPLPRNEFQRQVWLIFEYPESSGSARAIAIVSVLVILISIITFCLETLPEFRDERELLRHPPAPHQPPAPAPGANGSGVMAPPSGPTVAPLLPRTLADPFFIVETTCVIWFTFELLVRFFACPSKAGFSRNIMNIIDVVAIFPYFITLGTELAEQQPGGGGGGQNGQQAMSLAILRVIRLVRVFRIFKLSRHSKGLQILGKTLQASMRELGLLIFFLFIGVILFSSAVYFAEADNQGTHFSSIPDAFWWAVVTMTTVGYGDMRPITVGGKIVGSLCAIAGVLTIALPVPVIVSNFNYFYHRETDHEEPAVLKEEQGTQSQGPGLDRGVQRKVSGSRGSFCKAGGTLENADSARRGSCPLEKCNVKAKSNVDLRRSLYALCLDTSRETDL

In the case of `COc1cccc2c1C(NC[C@]1(c3ccccc3)CC[C@H](OC(=O)NCCO)CC1)=NS2(=O)=O`, in series [1], the IC50 is above 10000 nM. For the same molecule, the inhibition in series [2] stood at 27%.

Consider `CCN(CC)S(=O)(=O)N[C@H]1CC[C@](CNC2=NS(=O)(=O)c3cccc(OC)c32)(c2ccccc2)CC1`, for which the IC50 in [1] stood at 52 nM. For the same molecule, the remaining at 10 min, 3 µM in series [3], in [4] and in series [5] was below 1% in each case.

With `COc1cccc2c1C(NCC(C)(C)c1ccccc1)=NC2=O`, the IC50 in [1] is 34 nM. The results for the remaining at 10 min, 3 µM in series [4] and in series [5] were 99% and 43%, respectively.

In the case of `CCNC(=O)O[C@H]1CC[C@](CNC2=NS(=O)(=O)c3cccc(OC)c32)(c2ccccc2)CC1`, the IC50 in series [1] is 65 nM. The remaining at 10 min, 3 µM in series [3] was below 1%; in series [4], 2%; in series [5] it was below 1%.

As for `COc1cccc2c1C(NC[C@]1(c3ccccc3)CC[C@H](OC(=O)NC3CC3)CC1)=NS2(=O)=O`, the IC50 in series [1] stood at 170 nM. The remaining at 10 min, 3 µM in series [3] is below 1%; in series [4] it was 9%; in [5] it was 5%.

As for `COc1cccc2onc(NCC(C)(C)c3ccccc3)c12`, the remaining at 10 min, 3 µM came out at 11% in series [3], 7% in series [4] and 13% in [5].

With `COc1cccc2c1C(NC[C@]1(c3ccccc3)CC[C@H](OC(=O)NCCC(F)(F)F)CC1)=NS2(=O)=O`, the IC50 in [1] was determined as 89 nM. Further, the remaining at 10 min, 3 µM in series [3] was 3%; in series [4], below 1%; in [5], below 1%.

As for `COc1cccc2c1C(NC[C@]1(c3ccccc3)CC[C@H](N)CC1)=NS2(=O)=O`, the IC50 in [1] was above 10000 nM. Besides, the inhibition in [2] was determined as 5%.

For the molecule `CCOP(=O)(NC(=O)O[C@H]1CC[C@](CNC2=NS(=O)(=O)c3cccc(OC)c32)(c2ccccc2)CC1)OCC`, in series [1], the IC50 was above 10000 nM. For the same molecule, in series [2], the inhibition worked out at 13%.

In the case of `CCNC(=O)N[C@H]1CC[C@](CNC2=NS(=O)(=O)c3cccc(OC)c32)(c2ccccc2)CC1`, the IC50 in series [1] is above 10000 nM. The inhibition in [2] is 20%.

For the molecule `COc1cccc2c1C(NC[C@]1(c3ccccc3)CC[C@@H](O)CC1)=NS2(=O)=O`, the IC50 in series [1] was above 300 nM. Further, the inhibition in series [2] was found to be 14%. Besides, the figures for the remaining at 10 min, 3 µM in [3], in [4] and in series [5] were 73%, 98% and 73%, respectively.

In the case of `COc1cccc2c1C(NC[C@]1(c3ccccc3)CC[C@H](OC(=O)Nc3nnc(C4CC4)s3)CC1)=NS2(=O)=O`, the Activity in series [6] was 6%; in series [8], 19%; in series [11], “Non-toxic”; in [15], 23%. The IC50 in [1] was found to be 92 nM. The molecule further displayed a clearance in [7] of 6.8 mL/min/kg. In series [9], this molecule yielded an AUC of 0.2 µM·h. The Vd in series [10] was found to be 0.9 L/kg. Moreover, the half-life in [12] is 2.3 h. Besides, the results for the Cmax in series [13] and in series [18] were 0.011 µM and 23 µM, respectively. The concentration at 5 min in series [14] was 72 µM. The results for the inhibition in [16] and in [20] were 21% and 8%, respectively. Further, the EC20 in series [17] was 23000 nM. In series [19], this molecule had a bioavailability of 1%. Besides, at 10 µM the inhibition in series [21] was 17%. Moreover, the remaining at 10 min, 3 µM in series [3] stood at 66%; in series [4], 75%; in series [5] it was 70%.

As to `COc1cccc2c1C(NC[C@]1(c3ccccc3)CC[C@H](OC(=O)NS(=O)(=O)c3ccccc3)CC1)=NS2(=O)=O`, in series [1], the IC50 was above 10000 nM. In addition, in series [2], the inhibition is 1%.

For `COc1cccc2c1C(NC[C@]1(c3ccccc3)CC[C@H](Nc3ncccn3)CC1)=NS2(=O)=O`, in series [1], the IC50 was 47 nM. Also, the results for the remaining at 10 min, 3 µM in series [3], in series [4] and in series [5] were below 1%, 6% and below 1%, respectively.

For the molecule `CCS(=O)(=O)N[C@H]1CC[C@](CNC2=NS(=O)(=O)c3cccc(OC)c32)(c2ccccc2)CC1`, in [1], the IC50 is 60 nM. The inhibition in [16] came to 7%; in series [20], 14%. The inhibition at 10 µM in series [21] was 59%. Further, the remaining at 10 min, 3 µM in [3] is 30%; in series [4] it was 75%; in series [5], 67%.

As for `COc1cccc2c1C(NC[C@]1(c3ccccc3)CC[C@H](n3cnnn3)CC1)=NS2(=O)=O`, the IC50 in series [1] was 32 nM. Moreover, the remaining at 10 min, 3 µM in series [3] was 56%; in series [4], 56%; in series [5] it was 19%.

On to `CCOC(=O)N[C@H]1CC[C@](CNC2=NS(=O)(=O)c3cccc(OC)c32)(c2ccccc2)CC1`, for which the IC50 in series [1] was 55 nM. Also, the remaining at 10 min, 3 µM in series [4] was 55%; in series [5] it was 19%.

As to `COc1cccc2c1C(NC[C@]1(c3ccccc3)CC[C@H](OC(=O)Nc3ccc(N(C)C)cc3)CC1)=NS2(=O)=O`, the IC50 in series [1] came to 30 nM. The remaining at 10 min, 3 µM in series [3] was below 1%; in series [4], 2%; in [5] it was below 1%.

Turning to `COc1cccc2snc(NCC(C)(C)c3ccccc3)c12`, the half-maximal inhibitory concentration (IC50) in [1] came to 24 nM. Further, in [4], the remaining at 10 min, 3 µM came out at 13%.

On to `COc1cccc2c1C(NC[C@]1(c3ccccc3)CC[C@H](NS(N)(=O)=O)CC1)=NS2(=O)=O`, for which the IC50 in series [1] was above 10000 nM. Moreover, in series [2], the inhibition was 18%.

As for `COc1cccc2c1C(NC[C@]1(c3ccccc3)CC[C@H](OC(=O)N(C)CCN(C)C)CC1)=NS2(=O)=O`, the IC50 in series [1] was above 10000 nM. In [2], the inhibition came to 4%.

Take `COc1cccc2c1C(NC[C@]1(c3ccccc3)CC[C@H](NC(=O)OCC(F)(F)F)CC1)=NS2(=O)=O`: the IC50 in series [1] was determined as 28 nM. Besides, the inhibition came to 23% in [16] and 51% in series [20]. Also, testing at 10 µM in series [21] gave an inhibition of 47%. Besides, the remaining at 10 min, 3 µM was determined as 48% in series [3], 95% in series [4] and 57% in series [5].
